Results as given in ChEMBL document CHEMBL3407386, “Design, synthesis, and biological evaluation of tetrazole analogs of Cl-amidine as protein arginine deiminase inhibitors” (J Med Chem, 2015).
Activity calls are given as the source filed them. No cut-off for these calls is given here.

What was measured:
U2OS [1] = assay: Antiproliferative activity against human U2OS cells expressing PAD4 assessed as cell viability at 20 uM after 72 hrs by XTT assay; format: functional
Summary of the method: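 U2OS cells were treated the next day at 20 μM final for 72 h, with DMSO and Triton X-100 as controls. Viability was read by XTT absorbance at 475 nm.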

[2] = biological target: Protein-arginine deiminase type-4 (Homo sapiens) (UniProt Q9UM07); assay: Inhibition of PAD4 (unknown origin) using N-alpha-benzoyl-L-arginine ethyl ester as substrate assessed as citrulline production after 15 mins by COLDER assay
Sequence of Protein-arginine deiminase type-4 (Homo sapiens) (Q9UM07 whole entry): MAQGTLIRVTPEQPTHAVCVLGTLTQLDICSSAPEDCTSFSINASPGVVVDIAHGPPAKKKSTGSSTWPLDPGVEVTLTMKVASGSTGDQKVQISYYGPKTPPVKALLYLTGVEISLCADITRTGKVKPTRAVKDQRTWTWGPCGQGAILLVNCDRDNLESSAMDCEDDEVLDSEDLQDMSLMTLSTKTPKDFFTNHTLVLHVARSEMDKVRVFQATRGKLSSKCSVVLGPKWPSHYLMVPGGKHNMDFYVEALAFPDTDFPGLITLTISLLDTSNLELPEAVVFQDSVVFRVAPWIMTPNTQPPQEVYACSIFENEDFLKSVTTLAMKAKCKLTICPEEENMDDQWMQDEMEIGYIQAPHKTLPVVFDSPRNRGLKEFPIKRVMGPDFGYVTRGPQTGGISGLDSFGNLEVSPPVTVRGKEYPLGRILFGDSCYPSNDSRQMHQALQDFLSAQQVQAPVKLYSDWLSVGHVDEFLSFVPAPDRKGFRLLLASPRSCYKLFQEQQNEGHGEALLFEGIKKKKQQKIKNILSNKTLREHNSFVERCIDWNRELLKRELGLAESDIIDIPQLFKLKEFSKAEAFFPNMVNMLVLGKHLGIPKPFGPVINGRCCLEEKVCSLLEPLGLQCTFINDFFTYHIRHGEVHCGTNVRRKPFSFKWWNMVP

[3] = biological target: Protein-arginine deiminase type-4 (Homo sapiens) (UniProt Q9UM07); assay: Ratio of Kinact to Ki for PAD4 (unknown origin) using N-alpha-benzoyl-L-arginine ethyl ester as substrate assessed as citrulline production after 15 mins by COLDER assay
Homo sapiens [4] = species: Homo sapiens; assay: Selectivity ratio for PAD1 (unknown origin) over PAD3 (unknown origin)
Homo sapiens [5] = species: Homo sapiens; assay: Selectivity ratio for PAD1 (unknown origin) over PAD2 (unknown origin)
[6] = biological target: T1, Protein-arginine deiminase type-1 (Homo sapiens) (UniProt Q9ULC6); assay: Ratio of Kinact to Ki for PAD1 (unknown origin) using N-alpha-benzoyl-L-arginine ethyl ester as substrate assessed as citrulline production after 15 mins by COLDER assay
T1 sequence (whole entry): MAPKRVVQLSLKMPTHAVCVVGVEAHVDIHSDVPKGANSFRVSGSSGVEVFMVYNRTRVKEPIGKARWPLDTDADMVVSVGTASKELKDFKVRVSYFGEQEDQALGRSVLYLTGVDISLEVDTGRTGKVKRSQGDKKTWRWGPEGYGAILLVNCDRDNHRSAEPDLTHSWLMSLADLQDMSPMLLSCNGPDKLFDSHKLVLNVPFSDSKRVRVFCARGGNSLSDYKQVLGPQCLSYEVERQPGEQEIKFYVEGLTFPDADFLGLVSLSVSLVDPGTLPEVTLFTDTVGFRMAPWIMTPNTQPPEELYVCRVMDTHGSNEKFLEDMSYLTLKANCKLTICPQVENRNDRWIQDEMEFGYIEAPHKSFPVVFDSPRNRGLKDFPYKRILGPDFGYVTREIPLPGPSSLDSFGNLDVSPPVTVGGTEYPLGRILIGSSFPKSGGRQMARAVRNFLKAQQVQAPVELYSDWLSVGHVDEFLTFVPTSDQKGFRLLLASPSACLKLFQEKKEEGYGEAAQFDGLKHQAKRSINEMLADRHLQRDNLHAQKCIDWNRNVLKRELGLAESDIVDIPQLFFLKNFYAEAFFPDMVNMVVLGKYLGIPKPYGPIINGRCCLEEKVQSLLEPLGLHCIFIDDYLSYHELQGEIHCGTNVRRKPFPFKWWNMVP

Liver = assay: Metabolic stability in mouse liver microsomes; format: ADME
[7] = biological target: T1, Protein-arginine deiminase type-1 (Homo sapiens); assay: Inhibition of PAD1 (unknown origin) using N-alpha-benzoyl-L-arginine ethyl ester as substrate assessed as citrulline production after 15 mins by COLDER assay
U2OS [8] = assay: Antiproliferative activity against human U2OS cells expressing PAD4 assessed as cell viability after 72 hrs by XTT assay; format: functional, cell-based
Summary of the method: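 U2OS human osteosarcoma cells were plated and treated the next day with an eight-point concentration series for 72 h. Viability was read by XTT at 475 nm. EC50 was fitted to a dose–response equation with range (uninhibited minus background) and slope factor.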

[9] = Cytotoxicity against human neutrophils assessed as cell viability after 4 hrs by XTT assay; format: cell-based; details: Neutrophil
Summary of the method: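 Freshly isolated human neutrophils in RPMI 1640 with 10% FBS were seeded at 40 000 cells/well on poly-L-lysine and allowed to adhere for 1 h. They were exposed to compound at 1–500 μM for 4 h, and viability was read by XTT.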

[10] = biological target: Protein-arginine deiminase type-2 (Homo sapiens) (UniProt Q9Y2J8); assay: Inhibition of PAD2 (unknown origin) using N-alpha-benzoyl-L-arginine ethyl ester as substrate assessed as citrulline production after 15 mins by COLDER assay
Sequence of Protein-arginine deiminase type-2 (Homo sapiens) (Q9Y2J8 whole entry): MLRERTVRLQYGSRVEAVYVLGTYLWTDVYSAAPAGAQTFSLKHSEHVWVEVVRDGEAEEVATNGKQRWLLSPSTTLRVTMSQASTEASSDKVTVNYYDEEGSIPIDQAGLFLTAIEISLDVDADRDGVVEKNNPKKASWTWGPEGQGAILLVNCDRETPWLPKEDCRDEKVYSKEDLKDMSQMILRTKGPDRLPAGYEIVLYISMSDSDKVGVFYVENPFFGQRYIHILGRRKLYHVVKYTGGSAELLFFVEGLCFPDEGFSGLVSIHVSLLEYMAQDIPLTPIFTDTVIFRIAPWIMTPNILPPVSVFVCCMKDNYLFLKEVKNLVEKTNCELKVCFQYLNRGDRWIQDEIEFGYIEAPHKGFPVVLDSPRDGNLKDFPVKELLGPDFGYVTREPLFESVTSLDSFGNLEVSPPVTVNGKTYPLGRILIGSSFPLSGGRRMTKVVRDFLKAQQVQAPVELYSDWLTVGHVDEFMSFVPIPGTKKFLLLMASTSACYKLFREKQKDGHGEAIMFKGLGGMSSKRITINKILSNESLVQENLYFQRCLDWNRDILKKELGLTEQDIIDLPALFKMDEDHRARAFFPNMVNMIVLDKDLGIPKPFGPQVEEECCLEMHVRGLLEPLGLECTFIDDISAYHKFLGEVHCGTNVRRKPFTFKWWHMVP

[11] = biological target: Protein-arginine deiminase type-4 (Mus musculus) (UniProt Q9Z183); assay: Inhibition of PAD4 in C57BL/6 mouse bone marrow neutrophils assessed as inhibition of PMA-stimulated neutrophil extracellular trap formation at […] preincubated for 30 mins followed by PMA stimulation measured after 3 to 4 hrs by […]
Sequence of Protein-arginine deiminase type-4 (Mus musculus) (Q9Z183 whole entry): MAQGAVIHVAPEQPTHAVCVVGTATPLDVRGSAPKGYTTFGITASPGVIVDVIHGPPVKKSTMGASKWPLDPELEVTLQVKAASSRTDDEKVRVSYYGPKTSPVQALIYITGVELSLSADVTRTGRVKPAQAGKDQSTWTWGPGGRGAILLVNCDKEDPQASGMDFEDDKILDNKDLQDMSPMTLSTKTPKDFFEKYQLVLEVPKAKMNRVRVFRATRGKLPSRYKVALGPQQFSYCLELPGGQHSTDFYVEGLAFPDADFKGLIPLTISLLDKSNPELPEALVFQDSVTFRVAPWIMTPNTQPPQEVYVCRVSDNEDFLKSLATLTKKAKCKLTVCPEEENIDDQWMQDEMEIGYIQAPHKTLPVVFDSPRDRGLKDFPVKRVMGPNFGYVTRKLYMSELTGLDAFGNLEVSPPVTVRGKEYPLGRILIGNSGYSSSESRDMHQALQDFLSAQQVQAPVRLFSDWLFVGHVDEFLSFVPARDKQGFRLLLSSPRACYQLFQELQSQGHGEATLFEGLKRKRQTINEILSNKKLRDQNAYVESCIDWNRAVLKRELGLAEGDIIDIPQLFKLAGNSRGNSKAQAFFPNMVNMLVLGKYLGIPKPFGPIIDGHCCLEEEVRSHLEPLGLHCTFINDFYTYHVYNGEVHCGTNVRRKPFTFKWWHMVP
Summary of the method: (§1)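 C57BL/6 bone-marrow neutrophils were isolated on a Percoll gradient (69–78% interface, >95% Ly-6G+) and seeded at 1.5 × 10^5 on poly-L-lysine coverslips. They were pretreated for 30 min in Locke's solution, then given 100 nM PMA for 3–4 h, PFA-fixed, and stained with Hoechst and anti-myeloperoxidase. NETs (decondensed MPO+ nuclei) were counted blind over ≥5 fields as % of total cells.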

[12] = biological target: Protein-arginine deiminase type-4 (Mus musculus) (UniProt Q9Z183); assay: Inhibition of PAD4 in C57BL/6 mouse bone marrow neutrophils assessed as inhibition of PMA-stimulated neutrophil extracellular trap formation at 2 to 200 uM preincubated for 30 mins followed by PMA stimulation measured after 3 to 4 hrs by […]; summary of the method: as §1

Question: With `N=C(CF)NCCC[C@H](NC(=O)c1ccc(-c2ccccc2)cc1)c1nn[nH]n1` as the molecule, how does the Activity (U2OS [1]) read?
Answer: inactive

Question: And the inhibition [2]?
Answer: inactive

Question: Which Activity (U2OS [1]) does the source give for `N=C(CCl)NCCC[C@H](NC(=O)c1ccccc1C(=O)O)c1nn[nH]n1` here?
Answer: inactive

Question: What about the Ratio [3] of the same molecule?
Answer: 159000 M⁻¹ min⁻¹

Question: And the Selectivity ratio (Homo sapiens [4])?
Answer: 15

Question: And the Selectivity ratio (Homo sapiens [5])?
Answer: 15

Question: And the Ratio [6]?
Answer: 82000 M⁻¹ min⁻¹

Question: Which Activity (U2OS [1]) does the source give for `N=C(CF)NCCC[C@H](NC(=O)c1ccccc1C(=O)O)c1nn[nH]n1` here?
Answer: inactive

Question: And the inhibition [2]?
Answer: inactive

Question: What about the Stability (Liver) of the same molecule?
Answer: Stable

Question: And the inhibition [7]?
Answer: Active

Question: And the Selectivity ratio (Homo sapiens [4])?
Answer: 20

Question: What about the Selectivity ratio (Homo sapiens [5]) of the same molecule?
Answer: 20

Question: Which viability at 20 µM (U2OS [1]; read-out: Activity) does the source give for `CC(C)(C)n1nnc([C@H](CCCNC(=N)CF)NC(=O)c2ccc(-c3ccccc3)cc2)n1` here?
Answer: > 50%

Question: And the inhibition [2]?
Answer: inactive

Question: What about the EC50 (U2OS [8]) of the same molecule?
Answer: 45 µM

Question: What about the Stability (Liver) of the same molecule?
Answer: Stable

Question: Which Activity (U2OS [1]) does the source give for `CC(C)(C)n1nnc([C@H](CCCNC(=N)CCl)NC(=O)c2ccccc2)n1` here?
Answer: inactive

Question: Which Activity (U2OS [1]) does the source give for `N=C(CCl)NCCC[C@H](NC(=O)c1ccccc1)c1nn[nH]n1` here?
Answer: inactive

Question: Which EC50 [9] does the source give for `CC(C)(C)n1nnc([C@H](CCCNC(=N)CCl)NC(=O)c2ccc(-c3ccccc3)cc2)n1` here?
Answer: 31 µM

Question: What about the inhibition [2] of the same molecule?
Answer: inactive

Question: And the EC50 (U2OS [8])?
Answer: 10 µM

Question: For `N=C(CF)NCCC[C@H](NC(=O)c1ccccc1)C(N)=O`, which inhibition [2] is on record?
Answer: inactive

Question: Which Activity (U2OS [1]) does the source give for `N=C(CF)NCCC[C@H](NC(=O)c1ccccc1)c1nn[nH]n1` here?
Answer: inactive

Question: And the inhibition [2]?
Answer: inactive

Question: For `N=C(CCl)NCCC[C@H](NC(=O)c1ccc(-c2ccccc2)cc1)c1nn[nH]n1`, which Activity (U2OS [1]) is on record?
Answer: inactive

Question: Which results are given for `CC(C)(C)n1nnc([C@H](CCCNC(=N)CF)NC(=O)c2ccccc2C(=O)O)n1`?
Answer: Activity (U2OS [1]): inactive; inhibition [2]: inactive; Stability (Liver): Stable; inhibition [10]: Active

Question: Which Activity (U2OS [1]) does the source give for `CC(C)(C)n1nnc([C@H](CCCNC(=N)CCl)NC(=O)c2ccccc2C(=O)O)n1` here?
Answer: inactive

Question: And the EC50 [9]?
Answer: 985 µM

Question: And the Stability (Liver)?
Answer: Stable

Question: What about the inhibition [11] of the same molecule?
Answer: Active

Question: Which inhibition [12] does the source give for `N=C(CCl)NCCC[C@H](NC(=O)c1ccccc1)C(N)=O` here?
Answer: Active

Question: What does the source list for `CC(C)(C)n1nnc([C@H](CCCNC(=N)CF)NC(=O)c2ccccc2)n1`?
Answer: Activity (U2OS [1]): inactive; inhibition [2]: inactive
